Measurements: ChEMBL document CHEMBL4680236, “Design, synthesis and structure-activity relationships of novel 15-membered macrolides: Quinolone/quinoline-containing sidechains tethered to the C-6 position of azithromycin acylides” (Eur J Med Chem, 2020)
In brackets after ≈: the same amount, converted by molar mass.

Experiments:
Type in all cases: functional
Streptococcus pneumoniae [1] = assay: Ratio of MBC to MIC against penicillin-susceptible Streptococcus pneumoniae PU09
Streptococcus pneumoniae [2] = assay: Antibacterial activity against penicillin-susceptible Streptococcus pneumoniae PU09 harboring mef gene assessed as reduction in microbial growth
Streptococcus pyogenes [3] = assay: Ratio of MBC to MIC against MLSB-resistant Streptococcus pyogenes 12-206 harboring ermA gene
Streptococcus pneumoniae [4] = assay: Bactericidal activity against MLSB-resistant Streptococcus pneumoniae 07P390 harboring ermB gene assessed as reduction in microbial growth
Summary of the method: (§1)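 Bacteria were exposed to 1- to 8-fold their MIC of test sample, then transferred to fresh culture medium without antibacterial compound and incubated for the required time. Colonies were then counted. MBC is the lowest concentration giving a reduction in colony number of >3 Log₁₀.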

Streptococcus pneumoniae [5] = assay: Bactericidal activity against Erythromycin-susceptible Streptococcus pneumoniae ATCC 49619
Summary of the method: (§2)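 Bacteria were exposed to 1- to 8-fold MIC of the sample, then transferred to fresh medium without antibacterial. After further incubation, colonies were counted. MBC was taken as the lowest concentration giving a >3 log10 reduction in colony number.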

Haemophilus influenzae [6] = assay: Ratio of MBC to MIC against azithromycin-susceptible Haemophilus influenzae ATCC 49247
Streptococcus pneumoniae [7] = assay: Antibacterial activity against MLSB-resistant Streptococcus pneumoniae 07P390 harboring ermB gene assessed as reduction in microbial growth
Streptococcus pyogenes [8] = assay: Antibacterial activity against MLSB-resistant Streptococcus pyogenes 12-206 harboring ermA gene assessed as reduction in microbial growth
Streptococcus pneumoniae [9] = assay: Antibacterial activity against Erythromycin-susceptible Streptococcus pneumoniae ATCC 49619 assessed as reduction in microbial growth
Staphylococcus aureus [10] = assay: Antibacterial activity against MLSB/methicillin/ciprofloxacin-resistant Staphylococcus aureus PU32 harboring ermA gene assessed as reduction in microbial growth
Staphylococcus aureus [11] = assay: Ratio of MBC to MIC against MLSB/methicillin/ciprofloxacin-resistant Staphylococcus aureus PU32 harboring ermA gene
Streptococcus pneumoniae [12] = assay: Bactericidal activity against penicillin-susceptible Streptococcus pneumoniae PU09 harboring mef gene; summary of the method: as §1
Staphylococcus aureus [13] = assay: Antibacterial activity against MLSB/methicillin-resistant Staphylococcus aureus 15B196 assessed as reduction in microbial growth
Streptococcus pneumoniae [14] = assay: Ratio of MBC to MIC against Erythromycin-susceptible Streptococcus pneumoniae ATCC 49619
Haemophilus influenzae [15] = assay: Antibacterial activity against azithromycin-susceptible Haemophilus influenzae ATCC 49247 assessed as reduction in microbial growth
Staphylococcus aureus [16] = assay: Bactericidal activity against MLSB/methicillin-resistant Staphylococcus aureus 15B196; summary of the method: as §1
Streptococcus pyogenes [17] = assay: Bactericidal activity against MLSB-resistant Streptococcus pyogenes 12-206 harboring ermA gene; summary of the method: as §1
Staphylococcus aureus [18] = assay: Bactericidal activity against MLSB/methicillin/ciprofloxacin-resistant Staphylococcus aureus PU32 harboring ermA gene; summary of the method: as §1
Haemophilus influenzae [19] = assay: Bactericidal activity against azithromycin-susceptible Haemophilus influenzae ATCC 49247; summary of the method: as §2
Streptococcus pneumoniae [20] = assay: Ratio of MBC to MIC against MLSB-resistant Streptococcus pneumoniae 07P390 harboring ermB

SMILES | Ratio (Streptococcus pneumoniae [1]) | MIC (Streptococcus pneumoniae [2]) | Ratio (Streptococcus pyogenes [3]) | MBC (Streptococcus pneumoniae [4]) | MBC (Streptococcus pneumoniae [5]) | Ratio (Haemophilus influenzae [6]) | MIC (Streptococcus pneumoniae [7]) | MIC (Streptococcus pyogenes [8]) | MIC (Streptococcus pneumoniae [9]) | MIC (Staphylococcus aureus [10]) | Ratio (Staphylococcus aureus [11]) | MBC (Streptococcus pneumoniae [12]) | MIC (Staphylococcus aureus [13]) | Ratio (Streptococcus pneumoniae [14]) | MIC (Haemophilus influenzae [15]) | MBC (Staphylococcus aureus [16]) | MBC (Streptococcus pyogenes [17]) | MBC (Staphylococcus aureus [18]) | MBC (Haemophilus influenzae [19]) | Ratio (Streptococcus pneumoniae [20])
CC[C@H]1OC(=O)[C@H](C)[C@@H](OC(=O)Cc2ccccn2)[C@H](C)[C@@H](O[C@@H]2O[C@H](C)C[C@H](N(C)C)[C@H]2O)[C@](C)(OC(=O)CCN2CCN(c3nc4c(cc3F)c(=O)c(C(N)=O)cn4CC)CC2)C[C@@H](C)CN(C)[C@H](C)[C@@H](O)[C@]1(C)O | 2 | 2 µg/mL | >8 | 128 µg/mL | 1 µg/mL (≈ 0.923 µM) | 1 | 64 µg/mL | 16 µg/mL | 0.5 µg/mL | 32 µg/mL | >8 | 4 µg/mL (≈ 3.69 µM) | 256 µg/mL | 2 | 8 µg/mL | > 256 µg/mL | > 128 µg/mL | > 256 µg/mL | 8 µg/mL (≈ 7.38 µM) | 
CC[C@H]1OC(=O)[C@H](C)[C@@H](OC(=O)Cc2ccccn2)[C@H](C)[C@@H](O[C@@H]2O[C@H](C)C[C@H](N(C)C)[C@H]2O)[C@](C)(OC(=O)CCNCCC#Cc2ccc3c(c2)c(=O)c(C(N)=O)cn3CC)C[C@@H](C)CN(C)[C@H](C)[C@@H](O)[C@]1(C)O | 1 | 2 µg/mL | >8 | > 256 µg/mL | 0.5 µg/mL (≈ 0.477 µM) | 1 | 256 µg/mL | 8 µg/mL | 0.12 µg/mL | 32 µg/mL | >8 | 2 µg/mL (≈ 1.91 µM) | > 256 µg/mL | 4 | 16 µg/mL | > 256 µg/mL | > 64 µg/mL | > 256 µg/mL | 16 µg/mL (≈ 15.3 µM) | 
CC[C@H]1OC(=O)[C@H](C)[C@@H](OC(=O)Cc2cccnc2)[C@H](C)[C@@H](O[C@@H]2O[C@H](C)C[C@H](N(C)C)[C@H]2O)[C@](C)(OC(=O)CCNCCC#Cc2ccc3c(c2)c(=O)c(C(N)=O)cn3C2CC2)C[C@@H](C)CN(C)[C@H](C)[C@H]2OC(=O)O[C@@]21C | 2 | 4 µg/mL | 2 | 128 µg/mL | 2 µg/mL (≈ 1.84 µM) | 1 | 64 µg/mL | 32 µg/mL | 1 µg/mL | 64 µg/mL | >4 | 8 µg/mL (≈ 7.37 µM) | > 256 µg/mL | 2 | 64 µg/mL | > 256 µg/mL | 64 µg/mL (≈ 59 µM) | > 256 µg/mL | 64 µg/mL (≈ 59 µM) | 
CC[C@H]1OC(=O)[C@H](C)[C@@H](OC(=O)Cc2ccccn2)[C@H](C)[C@@H](O[C@@H]2O[C@H](C)C[C@H](N(C)C)[C@H]2O)[C@](C)(OC(=O)CCNCC#Cc2cnc3ccccc3c2)C[C@@H](C)CN(C)[C@H](C)[C@@H](O)[C@]1(C)O | 1 | 2 µg/mL |  | > 8 µg/mL | 0.125 µg/mL (≈ 0.132 µM) | 1 | 1 µg/mL |  | 0.125 µg/mL | 2 µg/mL | 4 | 2 µg/mL (≈ 2.11 µM) | 128 µg/mL | 1 | 4 µg/mL | > 256 µg/mL |  | 8 µg/mL (≈ 8.45 µM) | 4 µg/mL (≈ 4.23 µM) | >8
CC[C@H]1OC(=O)[C@H](C)[C@@H](OC(=O)Cc2ccccn2)[C@H](C)[C@@H](O[C@@H]2O[C@H](C)C[C@H](N(C)C)[C@H]2O)[C@](C)(OC(=O)CCNCCC#Cc2ccc3c(c2)c(=O)c(C(N)=O)cn3C2CC2)C[C@@H](C)CN(C)[C@H](C)[C@H]2OC(=O)O[C@@]21C | 2 | 4 µg/mL | 4 | 128 µg/mL | 1 µg/mL (≈ 0.921 µM) | 2 | 64 µg/mL | 16 µg/mL | 0.5 µg/mL | 64 µg/mL | >4 | 8 µg/mL (≈ 7.37 µM) | 128 µg/mL | 2 | 64 µg/mL | > 256 µg/mL | 64 µg/mL (≈ 59 µM) | > 256 µg/mL | 128 µg/mL (≈ 118 µM) | 
CC[C@H]1OC(=O)[C@H](C)[C@@H](OC(=O)Cc2ccccn2)[C@H](C)[C@@H](O[C@@H]2O[C@H](C)C[C@H](N(C)C)[C@H]2O)[C@](C)(OC(=O)CCNCCNc2cc3c(=O)c(C(=O)O)cn(C4CC4)c3cc2Cl)C[C@@H](C)CN(C)[C@H](C)[C@@H](O)[C@]1(C)O | 1 | 4 µg/mL |  | > 8 µg/mL | 0.25 µg/mL (≈ 0.23 µM) | 2 | 1 µg/mL |  | 0.25 µg/mL | 8 µg/mL | >8 | 4 µg/mL (≈ 3.68 µM) | > 256 µg/mL | 1 | 16 µg/mL |  |  | > 64 µg/mL | 32 µg/mL (≈ 29.5 µM) | >8
CC[C@H]1OC(=O)[C@H](C)[C@@H](OC(=O)Cc2ccccn2)[C@H](C)[C@@H](O[C@@H]2O[C@H](C)C[C@H](N(C)C)[C@H]2O)[C@](C)(OC(=O)CCNCCCc2cnc3ccccc3c2)C[C@@H](C)CN(C)[C@H](C)[C@@H](O)[C@]1(C)O | 2 | 2 µg/mL |  | 16 µg/mL | 0.062 µg/mL (≈ 0.0652 µM) | 1 | 2 µg/mL |  | 0.062 µg/mL | 4 µg/mL | 8 | 4 µg/mL (≈ 4.21 µM) | > 256 µg/mL | 1 | 16 µg/mL |  |  | 32 µg/mL (≈ 33.7 µM) | 16 µg/mL (≈ 16.8 µM) | 8
CC[C@H]1OC(=O)[C@H](C)[C@@H](OC(=O)Cc2ccccn2)[C@H](C)[C@@H](O[C@@H]2O[C@H](C)C[C@H](N(C)C)[C@H]2O)[C@](C)(OC(=O)CCNCCC#Cc2cncc(C(N)=O)c2)C[C@@H](C)CN(C)[C@H](C)[C@@H](O)[C@]1(C)O | 2 | 2 µg/mL | >8 | > 256 µg/mL | 0.25 µg/mL (≈ 0.262 µM) | 2 | 128 µg/mL | 4 µg/mL | 0.25 µg/mL | 16 µg/mL | >8 | 4 µg/mL (≈ 4.2 µM) | > 256 µg/mL | 1 | 64 µg/mL | > 256 µg/mL | > 32 µg/mL | > 128 µg/mL | 128 µg/mL (≈ 134 µM) | 
CC[C@H]1OC(=O)[C@H](C)[C@@H](OC(=O)Cc2ccccn2)[C@H](C)[C@@H](O[C@@H]2O[C@H](C)C[C@H](N(C)C)[C@H]2O)[C@](C)(OC(=O)CCNC/C=C/c2cnc3ccccc3c2)C[C@@H](C)CN(C)[C@H](C)[C@@H](O)[C@]1(C)O | 1 | 2 µg/mL |  | > 8 µg/mL | 0.25 µg/mL (≈ 0.264 µM) | 2 | 1 µg/mL |  | 0.125 µg/mL | 2 µg/mL | >8 | 2 µg/mL (≈ 2.11 µM) | > 256 µg/mL | 2 | 8 µg/mL |  |  | > 16 µg/mL | 16 µg/mL (≈ 16.9 µM) | >8
